Published values from different studies.
Target: Protein kinase C theta type (PRKCQ, Homo sapiens, UniProt Q04759)

Compound | read-out | action | method | concentration | measurement | value
F[C@@H]1CCN(c2nccc(-c3cnn4ncccc34)n2)C1 | binding |  |  | 1 µM | remaining binding | 100%
CC[C@H](CO)Nc1nc(NCc2ccccc2)c2ncn(C(C)C)c2n1 | cell-free assay |  |  | 0.5 µM | remaining signal | 90%
O=C(NCCCC1CCCCC1)c1ccc(CNC(=O)c2cnn(-c3ccccc3)c2C(F)(F)F)cc1 | cell-free assay |  | competition with immobilised ligand | 0.1 µM | remaining binding | 100%
O=C1NC(=O)c2cc(Nc3ccc(F)cc3)c(Nc3ccc(F)cc3)cc21 | cell-free assay |  |  | 0.5 µM | remaining signal | 98.7%
CS(=O)(=O)c1cc(C2(NC(=O)c3cncc4c3cnn4-c3ccc(F)cc3)CC2)ccn1 | cell-free assay |  | competition with immobilised ligand | 1 µM | remaining binding | 99%
CNCc1ccc(-c2cc(-c3nc(-c4ccc(S(=O)(=O)C(C)C)cc4)cnc3N)on2)cc1 | enzyme activity | inhibitor |  | 2 µM | inhibition | 0%
CCN(CC)CCNC(=O)c1c(C)[nH]c(/C=C2\C(=O)Nc3ccc(F)cc32)c1C | enzyme activity | inhibitor |  | 10 µM | inhibition | 11%
Cc1cnc(NC2CCOCC2)nc1-n1cnc(C(=O)NC(CN)c2cc(F)cc(Cl)c2)c1 (stereo not shown) | enzyme activity | inhibitor | radiometric | 1 µM | remaining activity | 99%
CN(C)C1CCN(CC#Cc2nn(C3CCCC3)c3nc(NCc4ccccc4)ncc23)C1 (stereo not shown) | enzyme activity | inhibitor | FRET | 0.1 µM | inhibition | -1%
Nc1ncnc2occ(-c3ccc(NC(=O)Nc4cc(C(F)(F)F)ccc4F)cc3)c12 | cell-free assay |  |  | 20 µM | remaining signal | 13%
CC1=C(C#N)[C@@H](c2ccc3[nH]nc(C)c3c2)C(C#N)=C(c2ccc(Cl)cc2)N1 | cell-free assay |  | competition with immobilised ligand | 1 µM | remaining binding | 100%
CC(C)(C)c1nc2c(s1)c1nc(N)ncc1c1ccc(NS(=O)(=O)c3c(F)cccc3F)c(F)c12 | enzyme activity | inhibitor | radiometric | 1 µM | remaining activity | 115%
Cn1nc(C(F)(F)F)cc1-c1cnc(N2CCc3cc(S(=O)(=O)Nc4c(F)cc(Cl)cc4F)cc(N4CCCC4=O)c32)nc1 | cell-free assay |  | competition with immobilised ligand | 1 µM | remaining binding | 100%
C[C@@H](N)[C@H]1CC[C@H](C(=O)Nc2ccncc2)CC1 | enzyme activity | inhibitor | TR-FRET | 10 µM | inhibition | 82.7%
Cc1sc(C(=O)NC2COC2)cc1-n1cc(NC(=O)Nc2c(F)cccc2Cl)cn1 | enzyme activity | inhibitor |  | 10 µM | remaining activity | 96.9%
O=C(O)c1cc(-c2ccc(C3CCNCC3)cc2)c2ccc(-c3ccc(C(F)(F)F)cc3)cc2c1 | cell-free assay |  | competition with immobilised ligand | 1 µM | remaining binding | 100%
COc1cc2c(Nc3ccc(Br)cc3F)ncnc2cc1OCC1CCN(C)CC1 | cell-free assay |  |  | 0.5 µM | remaining signal | 100%
Cn1cnc(Br)c1C1=CN(c2ncnc3[nH]cnc23)CCS1 | enzyme activity | inhibitor | radiometric | 2 µM | inhibition | 97.9%
CO[C@@H](C)c1c(Nc2ccc([C@@H](N(C)C(=O)C3CCS(=O)(=O)CC3)C(F)(F)F)cc2)cnc2cc(Cl)nn12 | cell-free assay |  | competition with immobilised ligand | 1 µM | remaining binding | 98%
CCCOc1ccc(OC)c(F)c1C(=O)c1ccc(C(=O)N[C@@H]2CNC[C@H]2NC(=O)c2ccc3[nH]ncc3c2)cc1 | enzyme activity | inhibitor |  | 10 µM | remaining activity | 22%
CNC(=O)c1cc(Oc2ccc(NC(=O)Nc3ccc(Cl)c(C(F)(F)F)c3)cc2)ccn1 | enzyme activity | inhibitor |  | 0.3 µM | inhibition | 3%
CCS(=O)(=O)c1cc2cc(C[C@@](O)(CC(C)(C)c3ccc(F)cc3C(N)=O)C(F)(F)F)[nH]c2cn1 | cell-free assay |  | competition with immobilised ligand | 1 µM | remaining binding | 97%
